Several values for one entry are separate records, joined by “and”; a condition that tells them apart may be missing. Identical values can stand only once. Like-named read-outs stand apart in the source and are kept apart here.
Assays:
MRSA [1] = test: Time-kill experiment; assay type: cell-based, Staphylococcus aureus; conditions: for inhibition at 150 µg/mL: Staphylococcus aureus, MRSA, read-out: percentage of inhibition (time-kill)
Method in brief: (§1)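 S. aureus suspension (1.5 × 10^5 CFU/mL) and test compound, prepared at 150 μg/mL before mixing, were added in equal volumes to flasks of MH broth. A flask without test compound served as control. Flasks were shaken at 150 rpm and 37°C for 24 h. At set intervals, 100 μL aliquots were spread on MH agar for colony counts.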

MSSA [2] = test: Time-kill experiment; assay type: cell-based, Staphylococcus aureus
Method in brief: as §1

MRSA-pvl- [3] = test: Time-kill experiment; assay type: cell-based, Staphylococcus aureus; conditions: >3 h of exposure (Figure S2)
Method in brief: as §1

MRSA-pvl+ [4] = test: Time-kill experiment; assay type: cell-based, Staphylococcus aureus; conditions: >3 h of exposure (Figure S2)
Method in brief: as §1

zebrafish embryos = test: Reactive oxygen species; assay type: in vivo
Method in brief: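 Wild-type AB zebrafish embryos at 24 hpf, one per well and 10 per group, were exposed to five concentrations of test compound for 30, 60, 120 or 240 min. Controls were distilled water and 0.5 mM H2O2. Embryos were washed in PBS and spun 10,000 rpm, 5 min, 4°C. They were homogenized in cold PBS and spun 12,372 rpm, 30 min, 4°C. Supernatant was incubated with DCFH-DA (stock 10 mg/mL in DMSO) 30 min in the dark; fluorescence read at ex 485/em 530 nm, in triplicate.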

MSSA [5] = test: Kirby-Bauer disk diffusion test; assay type: cell-based, Staphylococcus aureus; conditions: 18 h
Method in brief: (§2)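 Disk diffusion followed CLSI 2013. Sterile disks soaked in test compound (0–1000 µg/mL) were placed on MH agar and held 30 min at room temperature for diffusion. Plates were then incubated 18 h at 37°C and zones of inhibition read. Controls were distilled water (negative) and a 30 µg cefoxitin disk (positive). Strains were MSSA ATCC 25923 and community-acquired MRSA-pvl+ (A33) and pvl- (172817) lab isolates.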

MRSA-pvl- [6] = test: Kirby-Bauer disk diffusion test; assay type: cell-based, Staphylococcus aureus; conditions: 18 h
Method in brief: as §2

MSSA [7] = test: HRTEM observation of treated bacteria; assay type: cell-based, Staphylococcus aureus; conditions: 150 µg/mL for 12 h
Method in brief: (§3)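 After the time-kill exposure, MRSA (ATCC 700699) and MSSA (ATCC 25923) cells were processed for electron microscopy. Reagents included glutaraldehyde, cacodylate buffer, osmium tetroxide and acetone, followed by resin embedding. Sections of 1 µm were cut and stained with toluidine blue, and areas were chosen by light microscopy. Sections were then mounted on 100-mesh copper grids, stained 15 min with 1% aqueous uranyl acetate, washed, and imaged at 100 kV.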

MRSA [8] = test: CFU counting method; assay type: cell-based; conditions: Staphylococcus aureus, read-out: percentage of inhibition (CFU)
Method in brief: (§4)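 S. aureus strains (MRSA ATCC 700699; community-acquired MRSA-pvl+ A33 and MRSA-pvl- 172817 from the lab collection) at 1.5 × 10^5 CFU/mL were combined in well plates with MH broth and test compound (0–1000 μg/mL). Plates were shaken 4 h at 37°C, then diluted 100-fold and swabbed onto MH agar. After drying at room temperature, plates were incubated 18 h at 37°C and colonies counted. Percentage inhibition was calculated relative to distilled water (negative control); cefoxitin served as positive control.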

MRSA-pvl+ [9] = test: CFU counting method; assay type: cell-based; conditions: Staphylococcus aureus, read-out: percentage of inhibition (CFU)
Method in brief: as §4

MRSA-pvl+ [10] = test: Kirby-Bauer disk diffusion test; assay type: cell-based, Staphylococcus aureus; conditions: 18 h
Method in brief: as §2

[11] = system: 3T3 murine fibroblast cells; test: In vitro cytotoxicity MTT assay; assay type: cell-based; conditions: 50 µg/mL, 24 h
[12] = In vitro cytotoxicity MTT assay; assay type: cell-based, murine; conditions: mouse, 3T3 murine fibroblast cells, cell viability
MRSA-pvl- [13] = test: CFU counting method; assay type: cell-based, Staphylococcus aureus; conditions: 50 µg/mL
Method in brief: as §4

MRSA [14] = test: HRTEM observation of treated bacteria; assay type: cell-based, Staphylococcus aureus; conditions: 150 µg/mL for 12 h
Method in brief: as §3

## CO[C@@]1(NC(=O)Cc2cccs2)C(=O)N2C(C(=O)O)=C(COC(N)=O)CS[C@@H]21 [CFX, cefoxitin]
MRSA [1]; >3 h of exposure (Figure S2)
  inhibition (time-kill): total inhibition
MSSA [2]; >3 h of exposure (Figure S2)
  inhibition (time-kill): total inhibition
MRSA-pvl- [3]
  inhibition (time-kill): total inhibition
MRSA-pvl+ [4]
  inhibition (time-kill): total inhibition

## O=C(O)c1cc(O)c(O)c(O)c1 [GA, Gallic acid]
MRSA [1]; 2 h
  inhibition at 150 µg/mL: 44.9%
MRSA [1]
  inhibition at 150 µg/mL: 29.4%
MSSA [2]; Staphylococcus aureus, MSSA, 2 h, read-out: percentage of inhibition (time-kill)
  inhibition at 150 µg/mL: 50.7%
Zebrafish embryos; 50 and 300 μg/mL, 60 min post-exposure
  ROS content: significantly elevated
Zebrafish embryos; 30 min of exposure
  ROS content: comparable ROS content to control groups
Zebrafish embryos; 120 min post-exposure
  ROS content: reverted to the normal range
MSSA [5]
  concentration at which growth is inhibited (zone of inhibition): 150 µg/mL
MRSA-pvl- [6]
  concentration at which growth is inhibited (zone of inhibition): 300 µg/mL and 150 µg/mL
MSSA [7]
  morphological changes of bacterial cells (HRTEM): disrupted morphology and damaged surface
MRSA [8]
  inhibition at 50 µg/mL: 98.3%
MRSA-pvl+ [9]
  inhibition at 50 µg/mL: 80.1%
MRSA-pvl+ [10]
  concentration at which growth is inhibited (zone of inhibition): 300 µg/mL
[11]
  cell viability: 22.16%
[12]; 24 h
  viability at 24 h, 50 µg/mL: 22.2%
[12]; 72 h
  viability at 72 h, 50 µg/mL: 4.95%
MRSA-pvl- [13]
  inhibition (CFU): significant inhibition
MRSA [14]
  morphological changes of bacterial cells (HRTEM): disrupted morphology and damaged surface

Reference: PMC9719714 (International Journal of Nanomedicine, 2022)
